In ChEMBL document CHEMBL3779767, “Identification of potent and selective MTH1 inhibitors” (Bioorg Med Chem Lett, 2016):
Converted amounts (≈) assume the structure as drawn. The source made the active and inactive calls. The rule behind the calls is not given here.

Assays:
[1] = biological target: Tyrosine-protein kinase ABL1 (Homo sapiens) (UniProt P00519); assay: Inhibition of partial length human ABL1 expressed in mammalian system at 1 uM
How it was run: (§1)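 Single-point screen within a 97-kinase profiling panel, with the test compound at 1 µM.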

[2] = biological target: ALK tyrosine kinase receptor (Homo sapiens) (UniProt Q9UM73); assay: Inhibition of partial length human ALK expressed in mammalian system at 1 uM; how it was run: as §1
[3] = biological target: Aurora kinase A (Homo sapiens) (UniProt O14965); assay: Inhibition of partial length human Aurora A expressed in mammalian system at 1 uM; how it was run: as §1
[4] = biological target: Aurora kinase B (Homo sapiens) (UniProt Q96GD4); assay: Inhibition of partial length human Aurora B expressed in mammalian system at 1 uM; how it was run: as §1
[5] = biological target: Serine/threonine-protein kinase B-raf (Homo sapiens) (UniProt P15056); assay: Inhibition of partial length human BRAF expressed in mammalian system at 1 uM; how it was run: as §1
[6] = biological target: Cyclin-dependent kinase 3 (Homo sapiens) (UniProt Q00526); assay: Inhibition of partial length human CDK3 expressed in bacterial system at 1 uM; how it was run: as §1
[7] = biological target: Macrophage colony-stimulating factor 1 receptor (Homo sapiens) (UniProt P07333); assay: Inhibition of partial length human CSF1R expressed in bacterial system at 1 uM; how it was run: as §1
[8] = biological target: Casein kinase I isoform gamma-2 (Homo sapiens) (UniProt P78368); assay: Inhibition of partial length human CSNK1G2 expressed in bacterial system at 1 uM; how it was run: as §1
[9] = biological target: Epidermal growth factor receptor (Homo sapiens) (UniProt P00533); assay: Inhibition of partial length human EGFR expressed in bacterial system at 1 uM; how it was run: as §1
Sequence of Epidermal growth factor receptor (Homo sapiens) (P00533 whole entry): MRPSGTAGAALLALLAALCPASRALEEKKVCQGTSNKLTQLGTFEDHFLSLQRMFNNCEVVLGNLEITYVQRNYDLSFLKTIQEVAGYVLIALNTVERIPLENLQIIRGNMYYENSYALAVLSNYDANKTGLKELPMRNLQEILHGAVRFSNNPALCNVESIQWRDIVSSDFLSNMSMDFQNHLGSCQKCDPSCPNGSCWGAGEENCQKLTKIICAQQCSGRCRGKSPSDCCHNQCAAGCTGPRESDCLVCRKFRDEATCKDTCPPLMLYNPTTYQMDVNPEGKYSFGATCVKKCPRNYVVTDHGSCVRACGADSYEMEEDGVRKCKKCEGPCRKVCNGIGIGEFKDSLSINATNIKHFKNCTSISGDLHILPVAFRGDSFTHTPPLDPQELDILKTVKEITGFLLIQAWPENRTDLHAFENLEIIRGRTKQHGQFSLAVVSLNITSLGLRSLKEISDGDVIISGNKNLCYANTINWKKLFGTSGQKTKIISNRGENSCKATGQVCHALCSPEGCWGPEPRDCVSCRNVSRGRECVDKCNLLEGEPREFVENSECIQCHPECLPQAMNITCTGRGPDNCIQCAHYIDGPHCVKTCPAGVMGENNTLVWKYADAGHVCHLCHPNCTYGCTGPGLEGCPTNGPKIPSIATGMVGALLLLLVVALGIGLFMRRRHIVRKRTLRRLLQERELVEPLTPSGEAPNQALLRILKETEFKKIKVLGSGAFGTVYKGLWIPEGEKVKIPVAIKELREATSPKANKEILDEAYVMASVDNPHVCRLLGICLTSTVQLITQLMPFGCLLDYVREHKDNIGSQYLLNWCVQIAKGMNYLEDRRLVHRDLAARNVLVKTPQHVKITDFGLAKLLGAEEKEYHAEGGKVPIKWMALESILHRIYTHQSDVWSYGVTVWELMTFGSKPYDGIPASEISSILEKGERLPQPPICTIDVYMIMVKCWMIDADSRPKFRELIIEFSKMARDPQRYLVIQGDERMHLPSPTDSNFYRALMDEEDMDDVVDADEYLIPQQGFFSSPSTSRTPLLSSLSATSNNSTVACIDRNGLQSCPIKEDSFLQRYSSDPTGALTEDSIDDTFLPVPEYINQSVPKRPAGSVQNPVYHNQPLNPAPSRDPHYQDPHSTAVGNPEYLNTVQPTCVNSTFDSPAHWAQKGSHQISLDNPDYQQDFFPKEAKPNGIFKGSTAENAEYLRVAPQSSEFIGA

[10] = biological target: Mitogen-activated protein kinase 3 (Homo sapiens) (UniProt P27361); assay: Inhibition of partial length human ERK1 expressed in bacterial system at 1 uM; how it was run: as §1
[11] = biological target: Glycogen synthase kinase-3 beta (Homo sapiens) (UniProt P49841); assay: Inhibition of partial length human GSK3beta expressed in mammalian system at 1 uM; how it was run: as §1
Sequence of Glycogen synthase kinase-3 beta (Homo sapiens) (P49841 whole entry, looked up): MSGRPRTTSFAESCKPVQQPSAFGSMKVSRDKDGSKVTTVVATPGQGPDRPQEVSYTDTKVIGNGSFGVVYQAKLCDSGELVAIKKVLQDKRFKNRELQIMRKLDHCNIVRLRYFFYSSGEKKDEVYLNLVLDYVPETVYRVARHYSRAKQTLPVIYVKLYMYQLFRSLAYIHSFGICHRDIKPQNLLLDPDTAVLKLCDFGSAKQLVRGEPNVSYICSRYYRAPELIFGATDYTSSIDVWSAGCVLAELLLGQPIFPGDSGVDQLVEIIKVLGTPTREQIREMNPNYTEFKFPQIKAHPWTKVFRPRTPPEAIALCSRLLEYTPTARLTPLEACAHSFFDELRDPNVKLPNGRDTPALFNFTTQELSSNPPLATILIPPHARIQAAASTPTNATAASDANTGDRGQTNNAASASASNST

[12] = biological target: Inhibitor of nuclear factor kappa-B kinase subunit alpha (Homo sapiens) (UniProt O15111); assay: Inhibition of partial length human IKKalpha expressed in mammalian system at 1 uM; how it was run: as §1
Sequence of Inhibitor of nuclear factor kappa-B kinase subunit alpha (Homo sapiens) (O15111 whole entry): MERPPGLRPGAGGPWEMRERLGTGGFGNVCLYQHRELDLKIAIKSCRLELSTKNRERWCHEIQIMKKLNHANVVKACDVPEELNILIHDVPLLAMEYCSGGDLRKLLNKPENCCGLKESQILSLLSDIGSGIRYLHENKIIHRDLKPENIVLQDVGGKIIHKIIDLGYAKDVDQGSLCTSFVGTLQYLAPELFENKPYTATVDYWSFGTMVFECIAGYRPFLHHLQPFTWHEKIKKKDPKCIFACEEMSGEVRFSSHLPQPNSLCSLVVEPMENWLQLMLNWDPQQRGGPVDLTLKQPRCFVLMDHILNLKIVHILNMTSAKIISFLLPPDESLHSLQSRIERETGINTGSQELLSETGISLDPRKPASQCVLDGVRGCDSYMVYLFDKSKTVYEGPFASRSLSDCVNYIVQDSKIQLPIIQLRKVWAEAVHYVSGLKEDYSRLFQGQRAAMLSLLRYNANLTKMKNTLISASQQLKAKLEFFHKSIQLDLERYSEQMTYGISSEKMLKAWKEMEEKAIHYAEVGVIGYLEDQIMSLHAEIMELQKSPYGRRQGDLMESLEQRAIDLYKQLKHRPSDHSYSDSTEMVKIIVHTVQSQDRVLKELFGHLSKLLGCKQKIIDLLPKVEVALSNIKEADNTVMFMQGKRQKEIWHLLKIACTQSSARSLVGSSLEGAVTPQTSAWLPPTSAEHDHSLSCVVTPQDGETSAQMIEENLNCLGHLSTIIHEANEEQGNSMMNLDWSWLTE

[13] = biological target: Mitogen-activated protein kinase 8 (Homo sapiens) (UniProt P45983); assay: Inhibition of partial length human JNK1 expressed in mammalian system at 1 uM; how it was run: as §1
Sequence of Mitogen-activated protein kinase 8 (Homo sapiens) (P45983 whole entry): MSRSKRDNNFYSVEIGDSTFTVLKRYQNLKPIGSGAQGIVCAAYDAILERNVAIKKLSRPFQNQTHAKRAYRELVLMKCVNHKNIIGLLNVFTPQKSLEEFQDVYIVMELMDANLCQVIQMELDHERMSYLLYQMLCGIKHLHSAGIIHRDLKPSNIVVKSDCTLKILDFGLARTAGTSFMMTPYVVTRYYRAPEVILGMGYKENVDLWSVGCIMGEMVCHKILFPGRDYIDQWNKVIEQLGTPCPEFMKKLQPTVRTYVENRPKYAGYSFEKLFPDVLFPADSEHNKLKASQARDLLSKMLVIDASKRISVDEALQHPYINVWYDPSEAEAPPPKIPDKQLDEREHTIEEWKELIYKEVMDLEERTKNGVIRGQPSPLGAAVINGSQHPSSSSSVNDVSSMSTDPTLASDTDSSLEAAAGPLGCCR

[14] = biological target: Serine/threonine-protein kinase STK11 (Homo sapiens) (UniProt Q15831); assay: Inhibition of partial length human LKB1 expressed in bacterial system at 1 uM; how it was run: as §1
[15] = biological target: Mitogen-activated protein kinase kinase kinase 4 (Homo sapiens) (UniProt Q9Y6R4); assay: Inhibition of partial length human MAP3K4 expressed in bacterial system at 1 uM; how it was run: as §1
[16] = biological target: MAP kinase-activated protein kinase 2 (Homo sapiens) (UniProt P49137); assay: Inhibition of partial length human MAPKAPK2 expressed in bacterial system at 1 uM; how it was run: as §1
Sequence of MAP kinase-activated protein kinase 2 (Homo sapiens) (P49137 whole entry, looked up): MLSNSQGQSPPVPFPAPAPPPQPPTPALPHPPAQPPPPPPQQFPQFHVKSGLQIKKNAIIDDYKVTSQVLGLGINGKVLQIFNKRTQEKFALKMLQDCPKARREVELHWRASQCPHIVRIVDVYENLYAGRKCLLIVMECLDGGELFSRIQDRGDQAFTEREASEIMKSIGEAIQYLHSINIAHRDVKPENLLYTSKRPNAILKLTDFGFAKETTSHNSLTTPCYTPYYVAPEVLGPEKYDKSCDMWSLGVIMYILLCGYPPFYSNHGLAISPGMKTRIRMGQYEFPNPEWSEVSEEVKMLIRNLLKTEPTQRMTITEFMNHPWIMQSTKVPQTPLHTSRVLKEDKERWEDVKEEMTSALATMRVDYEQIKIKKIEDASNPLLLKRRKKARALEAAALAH

[17] = biological target: Hepatocyte growth factor receptor (Homo sapiens) (UniProt P08581); assay: Inhibition of partial length human MET expressed in bacterial system at 1 uM
How it was run: (§2)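 Single-concentration screen across a panel of 97 kinases, with the test compound at 1 uM.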

[18] = biological target: MAP kinase-interacting serine/threonine-protein kinase 1 (Homo sapiens) (UniProt Q9BUB5); assay: Inhibition of partial length human MKNK1 expressed in mammalian system at 1 uM; how it was run: as §2
[19] = biological target: Mitogen-activated protein kinase kinase kinase 9 (Homo sapiens) (UniProt P80192); assay: Inhibition of partial length human MLK1 expressed in bacterial system at 1 uM; how it was run: as §2
[20] = biological target: Mitogen-activated protein kinase 11 (Homo sapiens) (UniProt Q15759); assay: Inhibition of partial length human p38beta expressed in bacterial system at 1 uM; how it was run: as §2
Sequence of Mitogen-activated protein kinase 11 (Homo sapiens) (Q15759 whole entry): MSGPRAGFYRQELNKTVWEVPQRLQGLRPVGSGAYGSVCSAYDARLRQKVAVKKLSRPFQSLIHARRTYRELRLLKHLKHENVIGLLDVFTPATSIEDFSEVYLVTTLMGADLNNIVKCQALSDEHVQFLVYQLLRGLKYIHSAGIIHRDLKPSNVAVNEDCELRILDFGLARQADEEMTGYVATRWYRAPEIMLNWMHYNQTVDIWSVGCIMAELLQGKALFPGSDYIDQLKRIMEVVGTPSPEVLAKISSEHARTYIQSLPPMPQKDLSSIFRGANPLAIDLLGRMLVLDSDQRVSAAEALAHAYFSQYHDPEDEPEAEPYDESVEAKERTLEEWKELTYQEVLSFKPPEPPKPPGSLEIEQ

[21] = biological target: Serine/threonine-protein kinase PAK 1 (Homo sapiens) (UniProt Q13153); assay: Inhibition of partial length human PAK1 expressed in bacterial system at 1 uM; how it was run: as §2
[22] = biological target: Platelet-derived growth factor receptor beta (Homo sapiens) (UniProt P09619); assay: Inhibition of partial length human PDGFRbeta expressed in bacterial system at 1 uM; how it was run: as §2
[23] = biological target: Phosphatidylinositol 4,5-bisphosphate 3-kinase catalytic subunit alpha isoform (Homo sapiens) (UniProt P42336); assay: Inhibition of partial length human PIK3Calpha expressed in mammalian system at 1 uM; how it was run: as §2
[24] = biological target: Serine/threonine-protein kinase pim-2 (Homo sapiens) (UniProt Q9P1W9); assay: Inhibition of partial length human PIM2 expressed in bacterial system at 1 uM; how it was run: as §2
[25] = biological target: Serine/threonine-protein kinase pim-3 (Homo sapiens) (UniProt Q86V86); assay: Inhibition of partial length human PIM3 expressed in bacterial system at 1 uM; how it was run: as §2
[26] = biological target: Proto-oncogene tyrosine-protein kinase receptor Ret (Homo sapiens) (UniProt P07949); assay: Inhibition of partial length human RET expressed in bacterial system at 1 uM; how it was run: as §2
[27] = biological target: Rho-associated protein kinase 2 (Homo sapiens) (UniProt O75116); assay: Inhibition of partial length human ROCK2 expressed in mammalian system at 1 uM; how it was run: as §2
[28] = biological target: Non-receptor tyrosine-protein kinase TYK2 (Homo sapiens) (UniProt P29597); assay: Inhibition of partial length human TYK2 JH1catalytic domain expressed in mammalian system at 1 uM; how it was run: as §2
Sequence of Non-receptor tyrosine-protein kinase TYK2 (Homo sapiens) (P29597 whole entry, the tested form may be a part): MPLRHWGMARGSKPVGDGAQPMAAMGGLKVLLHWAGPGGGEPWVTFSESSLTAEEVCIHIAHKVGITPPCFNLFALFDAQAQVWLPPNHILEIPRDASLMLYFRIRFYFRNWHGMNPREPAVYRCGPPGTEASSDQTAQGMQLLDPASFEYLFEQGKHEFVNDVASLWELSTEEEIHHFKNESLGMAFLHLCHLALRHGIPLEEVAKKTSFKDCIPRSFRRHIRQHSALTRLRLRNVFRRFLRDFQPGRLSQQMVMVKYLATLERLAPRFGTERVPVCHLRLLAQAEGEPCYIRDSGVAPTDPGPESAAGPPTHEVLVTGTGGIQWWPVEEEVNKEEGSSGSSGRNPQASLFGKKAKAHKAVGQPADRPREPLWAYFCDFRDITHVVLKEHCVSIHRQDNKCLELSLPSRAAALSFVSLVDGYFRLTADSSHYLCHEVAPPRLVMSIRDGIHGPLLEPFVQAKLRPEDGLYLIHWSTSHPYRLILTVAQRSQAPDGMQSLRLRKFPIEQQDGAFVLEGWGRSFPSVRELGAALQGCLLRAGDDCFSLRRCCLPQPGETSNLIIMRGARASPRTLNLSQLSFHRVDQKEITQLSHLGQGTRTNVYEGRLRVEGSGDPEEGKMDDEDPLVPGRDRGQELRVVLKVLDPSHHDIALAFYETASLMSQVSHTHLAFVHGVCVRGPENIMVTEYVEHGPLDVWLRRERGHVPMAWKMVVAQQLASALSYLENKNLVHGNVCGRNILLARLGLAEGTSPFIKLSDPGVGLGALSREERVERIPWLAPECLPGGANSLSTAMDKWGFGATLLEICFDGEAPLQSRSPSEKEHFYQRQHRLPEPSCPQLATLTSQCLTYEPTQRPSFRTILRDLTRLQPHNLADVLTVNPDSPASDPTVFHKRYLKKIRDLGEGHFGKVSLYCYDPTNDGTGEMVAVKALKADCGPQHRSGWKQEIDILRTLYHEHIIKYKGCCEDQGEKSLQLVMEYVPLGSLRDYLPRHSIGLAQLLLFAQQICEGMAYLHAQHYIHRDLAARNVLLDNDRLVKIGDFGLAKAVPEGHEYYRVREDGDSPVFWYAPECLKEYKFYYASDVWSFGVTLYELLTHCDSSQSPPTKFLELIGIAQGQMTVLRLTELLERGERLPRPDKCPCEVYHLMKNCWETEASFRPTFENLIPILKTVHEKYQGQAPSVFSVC

[29] = biological target: Vascular endothelial growth factor receptor 2 (Homo sapiens) (UniProt P35968); assay: Inhibition of partial length human VEGFR2 expressed in mammalian system at 1 uM; how it was run: as §2
[30] = biological target: Serine/threonine-protein kinase 32C (Homo sapiens) (UniProt Q86UX6); assay: Inhibition of partial length human YANK3 expressed in bacterial system at 1 uM; how it was run: as §2
[31] = Intrinsic clearance in mouse liver microsomes; format: ADME
[32] = Half life in human plasma; format: ADME, cell-free
How it was run: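 Plasma stability was measured in human and rat plasma, with half-life reported in hours.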

[33] = Solubility of the compound in PBS at pH 7; format: physicochemical
How it was run: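 Aqueous solubility was determined in sodium phosphate buffer at pH 7.0.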

[34] = Cytotoxicity against human WI38 cells assessed as change in phenotypic response measured after prolonged treatment; format: cell-based; conditions: wi-38
NCI-H460 [35] = assay: Antiproliferative activity against human NCI-H460 cells assessed as change in phenotypic response measured after prolonged treatment; format: functional, cell-based
[36] = Cytotoxicity against human 293T cells assessed as change in phenotypic response measured after prolonged treatment; format: cell-based; conditions: hek-293t
MDA-MB-231 = assay: Antiproliferative activity against human MDA-MB-231 cells assessed as change in phenotypic response measured after prolonged treatment; format: functional, cell-based
HCT-116 = assay: Antiproliferative activity against human HCT116 cells assessed as change in phenotypic response measured after prolonged treatment; format: functional, cell-based
BJ = assay: Cytotoxicity against human BJ cells assessed as change in phenotypic response up to 50 uM; format: cell-based
[37] = Cytotoxicity against human WI38 cells assessed as change in phenotypic response up to 50 uM; format: cell-based; conditions: wi-38
NCI-H460 [38] = assay: Antiproliferative activity against human NCI-H460 cells assessed as change in phenotypic response up to 50 uM; format: functional, cell-based
MRC5 = assay: Cytotoxicity against human MRC5 cells assessed as change in phenotypic response measured after prolonged treatment; format: cell-based

## Cc1cnc(N)nc1OCC(C)(C)CO
[1]
  inhibition: inactive
[2]
  inhibition: inactive
[3]
  inhibition: inactive
[4]
  inhibition: inactive
[5]
  inhibition: inactive
[6]
  inhibition: inactive
[7]
  inhibition: inactive
[8]
  inhibition: inactive
[9]
  inhibition: inactive
[10]
  inhibition: inactive
[11]
  inhibition: inactive
[12]
  inhibition: inactive
[13]
  inhibition: inactive
[14]
  inhibition: inactive
[15]
  inhibition: inactive
[16]
  inhibition: inactive
[17]
  inhibition: inactive
[18]
  inhibition: inactive
[19]
  inhibition: inactive
[20]
  inhibition: inactive
[21]
  inhibition: inactive
[22]
  inhibition: inactive
[23]
  inhibition: inactive
[24]
  inhibition: inactive
[25]
  inhibition: inactive
[26]
  inhibition: inactive
[27]
  inhibition: inactive
[28]
  inhibition: inactive
[29]
  inhibition: inactive
[30]
  inhibition: inactive
[31]
  CLH: 60 µL/min/mg
[32]
  half-life: 2.42 days
[33]
  solubility: 75.6 µM (≈ 16 µg/mL)
[34]
  Activity: Non-toxic
NCI-H460 [35]
  Activity: inactive
[36]
  Activity: Non-toxic
MDA-MB-231
  Activity: inactive
HCT-116
  Activity: inactive
BJ
  Activity: Non-toxic
[37]
  Activity: Non-toxic
NCI-H460 [38]
  Activity: inactive
MRC5
  Activity: Non-toxic
